Experimental data published in ChEMBL document CHEMBL1140245, “Identification of antitumor activity of pyrazole oxime ethers” (Bioorg Med Chem Lett, 2005).
≈ marks a conversion by molar mass, not a printed value.

What was measured:
[1] = system: XF498; assay: Cytotoxic activity against XF498 cell line (human CNS solid tumor); assay type: functional, cell-based
[2] = system: SK-MEL-2; assay: Cytotoxic activity against SKMEL-2 cell line; assay type: functional, cell-based, Homo sapiens
[3] = system: SK-OV-3; assay: Cytotoxic activity against SKOV-3 cell line (human solid ovarian tumor cell line); assay type: functional, cell-based
[4] = system: HCT-15; assay: Cytotoxic activity against HCT15 cell line (human colon solid tumor cell line); assay type: functional, cell-based
[5] = system: A549; assay: Cytotoxic activity against A549 cell line (non-small cell lung carcinoma); assay type: functional, cell-based, Homo sapiens
[6] = system: HepG2; assay: In vitro antiproliferative activity against HepG2 cell line (human liver tumor) at 1 uM concentration; assay type: functional
Procedure, shortened: (§1)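 Each cell line was exposed to test compound at a single concentration of 1 µM, and activity was reported as percent inhibition.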

[7] = system: MKN-45; assay: In vitro antiproliferative activity against MKN45 cell line (human stomach tumor) at 1 uM concentration; assay type: functional; procedure, shortened: as §1
[8] = system: A549; assay: In vitro antiproliferative activity against A549 cell line (human lung tumor) at 1 uM concentration; assay type: functional; procedure, shortened: as §1
[9] = system: MCF7; assay: In vitro antiproliferative activity against MCF-7 cell line (human breast tumor) at 1 uM concentration; assay type: functional; procedure, shortened: as §1
[10] = Homo sapiens, XF498, read-out: IC50
[11] = Homo sapiens, SK-MEL-2, read-out: IC50
[12] = Homo sapiens, SK-OV-3, read-out: IC50
[13] = Homo sapiens, HCT-15, read-out: IC50
[14] = Homo sapiens, A549, read-out: IC50

| Compound | IC50 [1, 10] [µg/mL] | IC50 [2, 11] [µg/mL] | IC50 [3, 12] [µg/mL] | IC50 [4, 13] [µg/mL] | IC50 [5, 14] [µg/mL] | inhibition at 1 µM [6] [%] | inhibition at 1 µM [7] [%] | inhibition at 1 µM [8] [%] | inhibition at 1 µM [9] [%] | further results |
| --- | --- | --- | --- | --- | --- | --- | --- | --- | --- | --- |
| Cc1nn(C)c(N2CCOCC2)c1/C=N/OCc1ccc(C(=O)OC(C)(C)C)cc1 | 1.04 (≈ 2.51 µM) | 16.7 (≈ 40.3 µM) | 8.87 (≈ 21.4 µM) | 1.83 (≈ 4.41 µM) | 0.39 (≈ 0.941 µM) | – | – | – | – | – |
| Cc1nn(C)c(Oc2ccccc2)c1/C=N/OCCN1CCN(Cc2ccc(C(=O)OC(C)(C)C)cc2)CC1 | – | – | – | – | – | 19.8 | 19.2 | 44.7 | 32 | – |
| Cc1nn(C)c(Oc2ccccc2)c1/C=N/OCc1ccc([N+](=O)[O-])cc1 | – | – | – | – | – | -2.8 | 18.3 | 39.4 | 24 | – |
| Cc1ccc(CO/N=C/c2c(C)nn(C)c2Oc2ccccc2)cc1 | – | – | – | – | – | 8.4 | 17.9 | 29.1 | 38.2 | – |
| CC(C)c1nn(-c2ccccc2)c(Oc2ccc(Cl)cc2)c1/C=N/OCc1ccc(C(F)(F)F)cc1 | – | – | – | – | – | -2.2 | -15.4 | -12.1 | -1.9 | – |
| Cc1nn(C)c(Oc2ccc(Cl)cc2)c1/C=N/OCc1ccc(C(=O)OC(C)(C)C)cc1 | 0.02 (≈ 0.0439 µM) | 18.8 (≈ 41.2 µM) | 0.28 (≈ 0.614 µM) | 0.01 (≈ 0.0219 µM) | 0.1 (≈ 0.219 µM) | – | – | – | – | – |
| Cc1nn(C)c(-n2ccnc2)c1/C=N/OCc1ccc(C(=O)OC(C)(C)C)cc1 | 8.15 (≈ 20.6 µM) | 9.35 (≈ 23.6 µM) | 14.1 (≈ 35.6 µM) | 8.67 (≈ 21.9 µM) | 5.93 (≈ 15 µM) | – | – | – | – | – |
| Cc1nn(C)c(-n2cccc2)c1/C=N/OCc1ccc(C(=O)OC(C)(C)C)cc1 | 2.67 (≈ 6.77 µM) | 24.9 (≈ 63.1 µM) | 3.91 (≈ 9.91 µM) | 2.48 (≈ 6.29 µM) | 1.64 (≈ 4.16 µM) | – | – | – | – | – |
| Cc1ccc(CO/N=C/c2c(C)nn(C)c2Oc2ccc(Cl)cc2)cc1 | – | – | – | – | – | 31.3 | 30.4 | 50 | 30.7 | – |
| Cc1nn(C)c(Oc2ccccc2)c1/C=N/OCCN1CCCCC1 | – | – | – | – | – | -29 | -22.5 | -9.9 | 3.2 | – |
| Cc1c(CO/N=C/c2c(-c3ccccc3)nn(-c3ccccc3)c2Oc2ccc(Cl)cc2)cccc1-c1ccccc1 | – | – | – | – | – | -14.8 | -15 | -10.1 | -17.5 | – |
| Cc1nn(-c2ccccc2)c(Oc2ccc(Cl)cc2)c1/C=N/OCc1ccc(C(=O)OC(C)(C)C)cc1 | – | – | – | – | – | -31.1 | -9.9 | -6.1 | -8.4 | – |
| COc1cccc2c1C(=O)c1c(O)c3c(c(O)c1C2=O)C[C@@](O)(C(=O)CO)C[C@@H]3O[C@H]1C[C@H](N)[C@H](O)[C@H](C)O1 [DOXORUBICIN] | 0.09 (≈ 0.166 µM) | 0.07 (≈ 0.129 µM) | 0.09 (≈ 0.166 µM) | 0.28 (≈ 0.515 µM) | 0.05 (≈ 0.092 µM) | – | – | – | – | – |
| Cc1nn(C)c(Oc2ccccc2)c1/C=N/OCc1cccc(-c2ccccc2)c1C | – | – | – | – | – | -13.2 | -12.1 | 5 | 24.4 | – |
| Cc1nn(C)c(N2CCCC2)c1/C=N/OCc1ccc(C(=O)OC(C)(C)C)cc1 | 0.12 (≈ 0.301 µM) | 14.4 (≈ 36.2 µM) | 3.19 (≈ 8 µM) | 0.1 (≈ 0.251 µM) | 0.13 (≈ 0.326 µM) | – | – | – | – | – |
| COc1cccc(CO/N=C/c2c(C)nn(C)c2Oc2ccccc2)c1 | – | – | – | – | – | -41.2 | -19.6 | 1 | 8.4 | – |
| Cc1nn(C)c(Oc2ccccc2)c1/C=N/OCCN1CCN(Cc2ccccc2)CC1 | – | – | – | – | – | 6.7 | 10.5 | 28.4 | 23.4 | – |
| Cc1nn(C)c(Oc2ccccc2)c1/C=N/OCCN1CCOCC1 | – | – | – | – | – | -40.5 | -28 | -19.4 | 5.4 | – |

| Compound | IC50 [1, 10] [µg/mL] | IC50 [2, 11] [µg/mL] | IC50 [3, 12] [µg/mL] | IC50 [4, 13] [µg/mL] | IC50 [5, 14] [µg/mL] | inhibition at 1 µM [6] [%] | inhibition at 1 µM [7] [%] | inhibition at 1 µM [8] [%] | inhibition at 1 µM [9] [%] | further results |
| --- | --- | --- | --- | --- | --- | --- | --- | --- | --- | --- |
| Cc1nn(C)c(N(C)C)c1/C=N/OCc1ccc(C(=O)OC(C)(C)C)cc1 | 3.87 (≈ 10.4 µM) | 23.9 (≈ 64.3 µM) | 9.06 (≈ 24.3 µM) | 6.22 (≈ 16.7 µM) | 2.76 (≈ 7.41 µM) | – | – | – | – | – |
| Cc1nn(C)c(Sc2ccccc2)c1/C=N/OCc1ccc(C(=O)OC(C)(C)C)cc1 | 0.28 (≈ 0.64 µM) | 4.91 (≈ 11.2 µM) | 0.92 (≈ 2.1 µM) | 0.26 (≈ 0.594 µM) | 0.13 (≈ 0.297 µM) | – | – | – | – | – |
| Cc1nn(C)c(-n2cccn2)c1/C=N/OCc1ccc(C(=O)OC(C)(C)C)cc1 | 5.51 (≈ 13.9 µM) | 28.8 (≈ 72.8 µM) | 9.63 (≈ 24.4 µM) | 3.63 (≈ 9.18 µM) | 2.49 (≈ 6.3 µM) | – | – | – | – | – |
| CCOC(=O)c1ccc(CO/N=C/c2c(C)nn(-c3ccccc3)c2Oc2ccc(Cl)cc2)cc1 | – | – | – | – | – | -31.8 | -17.8 | -9.9 | 12 | – |
| Cc1nn(C)c(Oc2ccccc2)c1/C=N/OCCN1CCCC1 | – | – | – | – | – | -25 | -24.2 | -8.2 | 7.7 | – |
| CC(C)c1nn(-c2ccccc2)c(Oc2ccc(Cl)cc2)c1/C=N/OCc1ccc(C(=O)OC(C)(C)C)cc1 | – | – | – | – | – | -14.7 | -27 | -10 | -4.9 | – |
| Cc1nn(C)c(Oc2ccccc2)c1/C=N/OCc1ccc(C(=O)OC(C)(C)C)cc1 [FENPYROXYMATE] | 0.04 (≈ 0.0949 µM) | 13.3 (≈ 31.5 µM) | 0.21 (≈ 0.498 µM) | 0.02 (≈ 0.0474 µM) | 0.12 (≈ 0.285 µM) | – | – | – | – | – |
| CCOC(=O)c1ccc(CO/N=C/c2c(C)nn(C)c2Oc2ccc(Cl)cc2)cc1 | – | – | – | – | – | 27.4 | 20.9 | 48.2 | 33.9 | – |
| COc1ccc(CO/N=C/c2c(C)nn(C)c2Oc2ccc(Cl)cc2)cc1 | – | – | – | – | – | 13.9 | 28.1 | 43.9 | 37 | – |
| Cc1nn(C)c(Oc2ccc(Cl)cc2)c1/C=N/OCc1ccc(C(F)(F)F)cc1 | – | – | – | – | – | 20.6 | 27.6 | 50.9 | 16.4 | – |
| Cc1nn(C)c(Oc2ccc(Cl)cc2)c1/C=N/OCc1ccc([N+](=O)[O-])cc1 | – | – | – | – | – | 18.4 | 24.6 | 39.6 | 27.1 | – |
| COC(=O)c1ccc(CO/N=C/c2c(C)nn(C)c2Oc2ccc(Cl)cc2)cc1 | – | – | – | – | – | 20.3 | 26.1 | 49.9 | 33.6 | – |
| Cc1nn(C)c(-n2ccc3ccccc32)c1/C=N/OCc1ccc(C(=O)OC(C)(C)C)cc1 | 1.61 (≈ 3.62 µM) | 26.5 (≈ 59.6 µM) | 2.07 (≈ 4.66 µM) | 1.57 (≈ 3.53 µM) | 0.43 (≈ 0.967 µM) | – | – | – | – | – |
| CISPLATIN | – | – | – | – | – | – | – | – | – | IC50 ([1]; xf498): 3.47 µg/mL; IC50 ([2]; sk-mel-2): 3.28 µg/mL; IC50 ([3]; sk-ov-3): 3.42 µg/mL; IC50 ([4]; hct-15): 6.91 µg/mL; IC50 ([5]; a549): 3.09 µg/mL |
| Cc1nn(C)c(Oc2ccccc2)c1/C=N/OCc1ccc(C(F)(F)F)cc1 | – | – | – | – | – | 5.8 | 11 | 34.7 | 30.5 | – |
| Cc1nn(-c2ccccn2)c(Oc2ccccc2)c1/C=N/OCc1ccc(C(=O)OC(C)(C)C)cc1 | – | – | – | – | – | -25.1 | -9.8 | -9.1 | -14.8 | – |
| Cc1nn(C)c(Oc2ccccc2)c1/C=N/OCCN(C)C | – | – | – | – | – | -36.1 | -29 | -5.9 | 8.9 | – |
| Cc1nn(C)c(Oc2ccccc2)c1/C=N/OCCN1CCN(Cc2ccc(C(F)(F)F)cc2)CC1 | – | – | – | – | – | 14.4 | 15.4 | 39.7 | 37.7 | – |
